From ChEMBL document CHEMBL4130517, “Discovery of a Tetrahydrobenzisoxazole Series of γ-Secretase Modulators” (ACS Med Chem Lett, 2017)
Activity calls are given as the source filed them. The rule behind the calls is not given here.

Experiments:
[1] = biological target: T1, Gamma-secretase (Homo sapiens) (UniProt Q96BI3+Q9NZ42+Q8WW43+P49768+Q92542+P49810); assay: Modulation of gamma-secretase (unknown origin) expressed in HEK293 cells harboring SCP99-Lon mutation assessed as ratio of total amyloid beta to amyloid beta 42 level after 5 hrs by sandwich immunoassay; format: cell-based
Summary of the method: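 HEK293 cells exposed 5 h to varied GSM concentrations. Conditioned medium assayed by MSD sandwich electrochemiluminescence immunoassay: Aβ42 with TAG-G2-11/biotin-4G8, total Aβ with TAG-W02/biotin-4G8. Ratio formed from total Aβ and Aβ42.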

[2] = biological target: T1, Gamma-secretase (Homo sapiens); assay: Modulation of gamma-secretase (unknown origin) expressed in HEK293 cells harboring SCP99-Lon mutation assessed as reduction in amyloid beta 42 level at 10 uM by surface enhanced laser desorption/ionization mass spectrometry; format: cell-based
[3] = biological target: T1, Gamma-secretase (Homo sapiens); assay: Modulation of gamma-secretase (unknown origin) expressed in HEK293 cells harboring SCP99-Lon mutation assessed as reduction in amyloid beta 40 level at 10 uM by surface enhanced laser desorption/ionization mass spectrometry; format: cell-based
[4] = biological target: T1, Gamma-secretase (Homo sapiens); assay: Modulation of gamma-secretase (unknown origin) expressed in HEK293 cells harboring SCP99-Lon mutation assessed as increase in amyloid beta 38 level at 10 uM by surface enhanced laser desorption/ionization mass spectrometry; format: cell-based
[5] = biological target: T1, Gamma-secretase (Homo sapiens); assay: Modulation of gamma-secretase (unknown origin) expressed in HEK293 cells harboring SCP99-Lon mutation assessed as increase in amyloid beta 37 level at 10 uM by surface enhanced laser desorption/ionization mass spectrometry; format: cell-based
Gamma-secretase = assay: Modulation of gamma-secretase (unknown origin) expressed in HEK293 cells harboring SCP99-Lon mutation assessed as reduction in Abeta42 production after 5 hrs by sandwich immunoassay; format: cell-based, Homo sapiens
Summary of the method: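 HEK293 cells incubated 5 h with a range of GSM concentrations. Aβ42 in conditioned medium quantified by MSD sandwich electrochemiluminescence immunoassay, using TAG-G2-11 and biotin-4G8 antibodies.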

[6] = Dissociation constant, pKa of the compound; format: physicochemical
Rattus norvegicus = assay: Reduction in amyloid beta 42 level in Sprague-Dawley rat cerebrospinal fluid at 30 mg/kg, po administered as single dose after 3 hrs by sandwich immunoassay relative to control; format: functional; design: scale not given: the % may be the effect or the level left
Summary of the method: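 Non-transgenic rats received a single oral 30 mg/kg dose or vehicle. CSF sampled 3 h later and Aβ42 compared against vehicle-treated animals; n = 5.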

[7] = Drug uptake in plasma of Sprague-Dawley rat at 30 mg/kg, po after 3 hrs by LC-MS/MS analysis; format: ADME, organism-based
Summary of the method: (§1)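 Rats given a single oral dose of 30 mg/kg. Plasma and brain collected 3 h post-dose and drug concentration measured; n = 3.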

[8] = Drug uptake in brain of Sprague-Dawley rat at 30 mg/kg, po after 3 hrs by LC-MS/MS analysis; format: ADME, organism-based; conditions: read-out: Drug uptake; summary of the method: as §1
P-gp [9] = assay: Substrate activity at P-gp (unknown origin) assessed as permeability across apical to basolateral side; format: ADME; conditions: human, not told; read-out: permeability
P-gp [10] = assay: Substrate activity at P-gp (unknown origin) assessed as permeability across basolateral to apical side; format: ADME; conditions: human, not told; read-out: permeability
P-gp [11] = assay: Substrate activity at P-gp (unknown origin) assessed as efflux ratio of permeability across basolateral to apical over apical to basolateral side; format: ADME; conditions: human, not told

SMILES	Ratio [1]	IC50 (Gamma-secretase)	other results
COc1cc(-c2noc3c2CCCC3Nc2ccc(F)cc2)ccc1-n1cnc(C)c1 (stereo in doubt; 14a) [listing 1 of 2 here]	499	–	Activity [2]: Active; Activity [3]: Active; Activity [4]: Active; Activity [5]: Active
COc1cc(-c2noc3c2CCCC3NCc2cc(F)cc(F)c2)ccc1-n1cnc(C)c1 (stereo in doubt; 14c) [listing 1 of 2 here]	575	–	Activity [2]: Active; Activity [3]: Active; Activity [4]: Active; Activity [5]: Active
CNC1CCCc2c(-c3ccc(-n4cnc(C)c4)c(OC)c3)noc21 (stereo not given)	2	12000 nM	pKa [6]: 8.1
COc1cc(-c2noc3c2CCCC3NC2CCCCC2)ccc1-n1cnc(C)c1 (stereo not given)	64	310 nM	pKa [6]: 8.42
COc1cc(-c2noc3c2CCCC3NCc2cc(F)cc(F)c2)ccc1-n1cnc(C)c1 (stereo in doubt; 14d) [listing 1 of 2 here]	–	640 nM	–
COc1cc(-c2noc3c2CCCC3NCC(F)(F)F)ccc1-n1cnc(C)c1 (stereo not given)	43	460 nM	pKa [6]: 5.42
COc1cc(-c2noc3c2CCCC3Nc2ccc(F)cc2)ccc1-n1cnc(C)c1 (stereo in doubt; 14b) [listing 2 of 2 here]	86	–	–
COc1cc(-c2noc3c2CCCC3OCc2cc(F)cc(F)c2)ccc1-n1cnc(C)c1 (stereo not given)	39	510 nM	–
COc1cc(-c2noc3c2CCCC3NCc2cc(F)cc(F)c2)ccc1-n1cnc(C)c1 (stereo in doubt; 14d) [listing 2 of 2 here]	28	–	–

Continued, in another order:

Ratio [1]	IC50 (Gamma-secretase)	SMILES	other results
178	110 nM	COc1cc(-c2noc3c2CCCC3c2cc(F)cc(F)c2)ccc1-n1cnc(C)c1 (stereo not given)	–
98	200 nM	COc1cc(-c2noc3c2CCCC3Oc2cc(F)cc(F)c2)ccc1-n1cnc(C)c1 (stereo not given)	–
105	190 nM	COc1cc(-c2noc3c2CCCC3(O)c2cc(F)cc(F)c2)ccc1-n1cnc(C)c1 (stereo not given)	–
32	130 nM	COc1cc(-c2noc3c2CCCC3NCc2ccc(F)cc2)ccc1-n1cnc(C)c1 (stereo not given)	pKa [6]: 7.08; Activity [2]: Active; Activity [3]: Active; Activity [4]: Active; Activity [5]: Active
102	150 nM	COc1cc(-c2noc3c2CCCC3(O)Cc2cc(F)cc(F)c2)ccc1-n1cnc(C)c1 (stereo not given)	–
–	230 nM	COc1cc(-c2noc3c2CCCC3Nc2ccc(F)cc2)ccc1-n1cnc(C)c1 (stereo in doubt; 14b) [listing 1 of 2 here]	–
77	260 nM	COc1cc(-c2noc3c2CCCC3N[C@H](C)c2ccc(F)cc2)ccc1-n1cnc(C)c1 (stereo not given in full)	–
68	290 nM	COc1cc(-c2noc3c2CCCC3Oc2ccc(F)cc2)ccc1-n1cnc(C)c1 (stereo not given)	–
–	39 nM	COc1cc(-c2noc3c2CCCC3Nc2ccc(F)cc2)ccc1-n1cnc(C)c1 (stereo in doubt; 14a) [listing 2 of 2 here]	pKa [6]: 5.33; Activity (Rattus norvegicus): 58%; concentration at 3 h [7]: 10.4 µM; concentration at 3 h [8]: 14.3 µM; Papp A→B (P-gp [9]): 37.6 ×10⁻⁶ cm/s; Papp B→A (P-gp [10]): 60 ×10⁻⁶ cm/s; efflux ratio (P-gp [11]): 1.6
79	250 nM	COc1cc(-c2noc3c2CCCC3N(C)Cc2ccc(F)cc2)ccc1-n1cnc(C)c1 (stereo not given)	–
–	29 nM	COc1cc(-c2noc3c2CCCC3NCc2cc(F)cc(F)c2)ccc1-n1cnc(C)c1 (stereo in doubt; 14c) [listing 2 of 2 here]	concentration at 3 h [7]: 6.01 µM; concentration at 3 h [8]: 2.19 µM; Papp A→B (P-gp [9]): 6.8 ×10⁻⁶ cm/s; Papp B→A (P-gp [10]): 46.2 ×10⁻⁶ cm/s; efflux ratio (P-gp [11]): 6.8
